The test system of one series is LoVo cells. Nature of the series: Clonogenic survival assay, LoVo. Particulars: LoVo, 16 hr. Type of series: cell-based, human. In a few lines: (§1)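 Clonogenic assay in RPMI 1640 + 10% FBS, 37°C, 5% CO2, <30 passages; HCT116-N7 stably expresses HPV16 E6. Exponentially growing cells had 16 h exposure to cytotoxic (etoposide, doxorubicin or camptothecin; etoposide 1 μM for the bar data) ± test compound 1 μM in 0.5% DMSO, then were seeded for colonies. Survival was normalised to DMSO or inhibitor-alone control. Enhancement factor = survival cytotoxic alone ÷ survival combination, per experiment; 3 independent experiments.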

The test system of the next series is SW620 cells. Nature of the series: Clonogenic survival assay, SW620. Type of series: cell-based, human. Particulars: 16 hr. In outline:
as §1

In another series the test system is human tumour cell lines. Particulars: cited from earlier work.
In another series the test system is HCT116-N7 xenografts. Nature of the series: Anti-tumour efficacy, HCT116-N7 xenografts. In kind it is in vivo, mice. Particulars: etopophos 11.35 mg/kg i.p. daily for 5 days alone.
The test system of the next series is SW620 xenografts. Nature of the series: Anti-tumour efficacy, SW620 xenografts. In kind it is in vivo, mice. Particulars: etopophos (equivalent to 10 mg/kg etoposide) daily ×5 alone.
The next series can be described thus: Body weight. Type of series: in vivo, mice.

The structures appear in SMILES notation.

Consider `CC[C@@]1(O)C(=O)OCc2c1cc1n(c2=O)Cc2cc3ccccc3nc2-1` [Camptothecin, camptothecin, reference compound], for which the “% Survival Cytotoxic alone” value in the series on LoVo cells (cytotoxic 10 nM) came out at 33 ± 7.9%; with SW620 cells (SW620, cytotoxic 10 nM) it was 2.4 ± 0.2%.

In the case of `COc1cccc2c1C(=O)c1c(O)c3c(c(O)c1C2=O)C[C@@](O)(C(=O)CO)C[C@@H]3O[C@H]1C[C@H](N)[C@H](O)[C@H](C)O1` [Doxorubicin, doxorubicin, reference compound], the “% Survival Cytotoxic alone” value was 47 ± 3.1% in the series with LoVo cells (cytotoxic 10 nM); 2.1 ± 0.5% with LoVo cells (cytotoxic 100 nM); 50 ± 9% with SW620 cells (SW620, cytotoxic 10 nM); 0.02 ± 0.01% in the series on SW620 cells (SW620, cytotoxic 100 nM).

Consider `COc1cc([C@@H]2c3cc4c(cc3[C@@H](O[C@@H]3O[C@@H]5CO[C@@H](C)O[C@H]5[C@H](O)[C@H]3O)[C@H]3COC(=O)[C@H]23)OCO4)cc(OC)c1O` [Etoposide, etoposide, reference compound], for which the “% Survival Cytotoxic alone” value with LoVo cells (cytotoxic 100 nM) turned out to be 58 ± 8.3%; in the series on LoVo cells (cytotoxic 1 μM) it was 3.9 ± 0.8%; in the series on SW620 cells (SW620, cytotoxic 100 nM), 89 ± 8.3%; in the series on SW620 cells (SW620, cytotoxic 1 μM), 3.8 ± 1.1%.

As to `C[C@@H]1CN(CC(=O)Nc2ccc3c(c2)Cc2cccc(-c4cc(=O)cc(N5CCOCC5)o4)c2S3)C[C@H](C)O1` [KU-600019], in the series on human tumour cell lines, the “Concentration needed to induce in vitro chemo- and radio-sensitisation” value is 3 µM.

Regarding `COc1cc([C@@H]2c3cc4c(cc3[C@@H](O[C@@H]3O[C@@H]5CO[C@@H](C)O[C@H]5[C@H](O)[C@H]3O)[C@H]3COC(=O)[C@H]23)OCO4)cc(OC)c1OP(=O)(O)O` [etopophos, Etoposide phosphate, reference compound], the “Median time to RTV4” value in the series on HCT116-N7 xenografts came out at 5.5 days. In addition, in the series on SW620 xenografts, the “Delay” value was 4 days and the “Time to RTV4” value is listed as 10.5 days. Besides, the “Nadir % Starting Body weight” value in “Body weight” (etopophos (equivalent to 10 mg/kg etoposide) daily ×5 alone) amounted to 98.6%. Moreover, the “Maximum body weight loss” value in the series “Body weight” (given as a single agent, SW620 xenograft studies) was < 2%.
